# Source: ChEMBL document CHEMBL4689842, “EUbOPEN Chemogenomics Library wave 1” (2021)
# Tested on: HEK-293T
# Assay: Multiplex assay against HEK293T;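 for Population Tubulin-Different-Phenotype (%): share of the cells with healthy nuclei that show this phenotype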
# Type: toxicity, cell-based
# Conditions: human
# In short: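 Tubulin, mitochondrial-mass and membrane-permeability phenotypes are per cents of healthy-nucleus cells. Cells were gated by CellPathfinder machine learning into Hoechst high-intensity objects or normal cells, normal cells into healthy, pyknosed or fragmented nuclei, and pyknosed cells into mitotic or apoptotic. Before that, live cells stained at seeding with Hoechst33342, BioTracker Green Microtubule Cytoskeleton Dye, MitoTracker Red and Annexin V Alexa Fluor 680 were imaged on a CQ1 microscope at 37°C and 5% CO2 after compound addition.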
# [1] = 12 h, 1 µM, compound concentration 1 uM, replicate 1
# [2] = 12 h, 1 µM, compound concentration 1 uM, replicate 2
# [3] = 12 h, 10 µM, compound concentration 10 uM, replicate 1
# [4] = 12 h, 10 µM, compound concentration 10 uM, replicate 2
# [5] = 24 h, 1 µM, compound concentration 1 uM, replicate 1
# [6] = 24 h, 1 µM, compound concentration 1 uM, replicate 2
# [7] = 24 h, 10 µM, compound concentration 10 uM, replicate 1
# [8] = 24 h, 10 µM, compound concentration 10 uM, replicate 2
# [9] = 48 h, 1 µM, compound concentration 1 uM, replicate 1
# [10] = 48 h, 1 µM, compound concentration 1 uM, replicate 2
# [11] = 48 h, 10 µM, compound concentration 10 uM, replicate 1
# [12] = 48 h, 10 µM, compound concentration 10 uM, replicate 2
compound,measurement,setting,value
COc1ccc(-c2ccc3ncc4c(c3c2)n(-c2ccc(N3CCNCC3)c(C(F)(F)F)c2)c(=O)n4C)cn1.O=C(O)/C=C\C(=O)O [BGT-226],Population Apoptotic (%),[1],70%
same,Population Fragmented Nuclei (%),[1],22%
same,Population Healthy Nuclei (%),[1],2%
same,Population Hoechst High Intensity Objects (%),[1],25%
same,Population Mitochondria Different-Phenotype (%),[1],87%
same,Population Mitotic Cells (%),[1],29%
same,Population Normal (%),[1],74%
same,Population Pyknosed Nuclei (%),[1],74%
same,Population Tubulin-Different-Phenotype (%),[1],87%
same,Total Cell Count,[1],358
same,Population Apoptotic (%),[2],78%
same,Population Fragmented Nuclei (%),[2],8%
same,Population Healthy Nuclei (%),[2],6%
same,Population Hoechst High Intensity Objects (%),[2],10%
same,Population Membrane Permeable-Phenotype (%),[2],0%
same,Population Mitochondria Different-Phenotype (%),[2],100%
same,Population Mitotic Cells (%),[2],21%
same,Population Normal (%),[2],89%
same,Population Pyknosed Nuclei (%),[2],84%
same,Population Tubulin-Different-Phenotype (%),[2],90%
same,Total Cell Count,[2],162
same,Population Apoptotic (%),[3],72%
same,Population Fragmented Nuclei (%),[3],28%
same,Population Healthy Nuclei (%),[3],0%
same,Population Hoechst High Intensity Objects (%),[3],28%
same,Population Membrane Permeable-Phenotype (%),[3],50%
same,Population Mitochondria Different-Phenotype (%),[3],50%
same,Population Mitotic Cells (%),[3],27%
same,Population Normal (%),[3],71%
same,Population Pyknosed Nuclei (%),[3],70%
same,Population Tubulin-Different-Phenotype (%),[3],100%
same,Total Cell Count,[3],306
same,Population Apoptotic (%),[4],96%
same,Population Fragmented Nuclei (%),[4],51%
same,Population Healthy Nuclei (%),[4],7%
same,Population Hoechst High Intensity Objects (%),[4],45%
same,Population Membrane Permeable-Phenotype (%),[4],11%
same,Population Mitochondria Different-Phenotype (%),[4],16%
same,Population Mitotic Cells (%),[4],3%
same,Population Normal (%),[4],54%
same,Population Pyknosed Nuclei (%),[4],41%
same,Population Tubulin-Different-Phenotype (%),[4],66%
same,Total Cell Count,[4],454
same,Population Apoptotic (%),[5],70%
same,Population Fragmented Nuclei (%),[5],27%
same,Population Healthy Nuclei (%),[5],2%
same,Population Hoechst High Intensity Objects (%),[5],20%
same,Population Membrane Permeable-Phenotype (%),[5],12%
same,Population Mitochondria Different-Phenotype (%),[5],75%
same,Population Mitotic Cells (%),[5],29%
same,Population Normal (%),[5],79%
same,Population Pyknosed Nuclei (%),[5],69%
same,Population Tubulin-Different-Phenotype (%),[5],75%
same,Total Cell Count,[5],358
same,Population Apoptotic (%),[6],84%
same,Population Fragmented Nuclei (%),[6],9%
same,Population Healthy Nuclei (%),[6],9%
same,Population Hoechst High Intensity Objects (%),[6],8%
same,Population Membrane Permeable-Phenotype (%),[6],7%
same,Population Mitochondria Different-Phenotype (%),[6],92%
same,Population Mitotic Cells (%),[6],15%
same,Population Normal (%),[6],91%
same,Population Pyknosed Nuclei (%),[6],81%
same,Population Tubulin-Different-Phenotype (%),[6],92%
same,Total Cell Count,[6],169
same,Population Apoptotic (%),[7],77%
same,Population Fragmented Nuclei (%),[7],38%
same,Population Healthy Nuclei (%),[7],0%
same,Population Hoechst High Intensity Objects (%),[7],35%
same,Population Membrane Permeable-Phenotype (%),[7],0%
same,Population Mitochondria Different-Phenotype (%),[7],0%
same,Population Mitotic Cells (%),[7],22%
same,Population Normal (%),[7],64%
same,Population Pyknosed Nuclei (%),[7],61%
same,Population Tubulin-Different-Phenotype (%),[7],0%
same,Total Cell Count,[7],317
same,Population Apoptotic (%),[8],98%
same,Population Fragmented Nuclei (%),[8],48%
same,Population Healthy Nuclei (%),[8],15%
same,Population Hoechst High Intensity Objects (%),[8],46%
same,Population Membrane Permeable-Phenotype (%),[8],25%
same,Population Mitochondria Different-Phenotype (%),[8],28%
same,Population Mitotic Cells (%),[8],1%
same,Population Normal (%),[8],53%
same,Population Pyknosed Nuclei (%),[8],35%
same,Population Tubulin-Different-Phenotype (%),[8],77%
same,Total Cell Count,[8],422
same,Population Apoptotic (%),[9],74%
same,Population Fragmented Nuclei (%),[9],38%
same,Population Healthy Nuclei (%),[9],1%
same,Population Hoechst High Intensity Objects (%),[9],21%
same,Population Membrane Permeable-Phenotype (%),[9],0%
same,Population Mitochondria Different-Phenotype (%),[9],100%
same,Population Mitotic Cells (%),[9],25%
same,Population Normal (%),[9],78%
same,Population Pyknosed Nuclei (%),[9],60%
same,Population Tubulin-Different-Phenotype (%),[9],100%
same,Total Cell Count,[9],380
same,Population Apoptotic (%),[10],84%
same,Population Fragmented Nuclei (%),[10],10%
same,Population Healthy Nuclei (%),[10],18%
same,Population Hoechst High Intensity Objects (%),[10],11%
same,Population Membrane Permeable-Phenotype (%),[10],3%
same,Population Mitochondria Different-Phenotype (%),[10],88%
same,Population Mitotic Cells (%),[10],15%
same,Population Normal (%),[10],88%
same,Population Pyknosed Nuclei (%),[10],71%
same,Population Tubulin-Different-Phenotype (%),[10],85%
same,Total Cell Count,[10],166
same,Population Apoptotic (%),[11],85%
same,Population Fragmented Nuclei (%),[11],45%
same,Population Healthy Nuclei (%),[11],0%
same,Population Hoechst High Intensity Objects (%),[11],42%
same,Population Membrane Permeable-Phenotype (%),[11],0%
same,Population Mitochondria Different-Phenotype (%),[11],0%
same,Population Mitotic Cells (%),[11],14%
same,Population Normal (%),[11],57%
same,Population Pyknosed Nuclei (%),[11],54%
same,Population Tubulin-Different-Phenotype (%),[11],0%
same,Total Cell Count,[11],360
same,Population Apoptotic (%),[12],98%
same,Population Fragmented Nuclei (%),[12],53%
same,Population Healthy Nuclei (%),[12],22%
same,Population Hoechst High Intensity Objects (%),[12],44%
same,Population Membrane Permeable-Phenotype (%),[12],14%
same,Population Mitochondria Different-Phenotype (%),[12],48%
same,Population Mitotic Cells (%),[12],1%
same,Population Normal (%),[12],55%
same,Population Pyknosed Nuclei (%),[12],24%
same,Population Tubulin-Different-Phenotype (%),[12],75%
same,Total Cell Count,[12],397
